Assay outcomes from PubChem.
L major viab: Leishmania major promastigote growth inhibition, primary screen; Leishmania major promastigotes, resazurin fluorescence viability; inhibition, % at 10 µM; actives 9% (n = 200,000); AID 1063, 2008; in the data active = inhibition above about 50%;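 also: promastigotes grown with compound for 44 hours at 28 °C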
PTEN del growth: growth suppression of PTEN-null HCT116, primary screen, cell-based, CellTiter-Glo. HCT116 PTEN-null viability, 60 h; hits give low values. viability, % at 10 µM. actives 1.2% (n = 140,000). AID 827, 2007;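 active = viability at or below a set limit, 4 SD under the median of all tested compounds, cut at about 3.7% in these data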;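 also: PTEN knockout HCT116 line with beta catenin targeted HCT116 as companion control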
HCT116 bCat-KO: primary screen for growth suppressors in beta-catenin knockout HCT116 cells (colon tumor, human); HCT116 beta-catenin knockout viability, CellTiter-Glo, 60 h; hits give low values; viability, % at 10 µM; actives 1.5% (n = 140,000); AID 818, 2007;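 active = viability at or under a set limit, the compound median less 4 SD, cut at about 6% in these data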
Autophagy mod: autophagy modulators in MEF cells, primary screen, imaging, high-content, MEF GFP-LC3; MEF GFP-LC3 puncta imaging; test concentration mostly 10 µM; calls only at 10 µM (by protocol); actives 0.98% (n = 190,000);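 active = percentage of spot-positive cells more than 3 SD above its plate mean, without a fluorescence outlier flag or 80% toxicity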
Dynein cargo inh: inhibitors of GR-EGFP nuclear translocation, primary screen, dynein cargo transport inhibitor project, imaging, high-content, 3617.4 mouse cells; test concentration mostly 20 µM; stimulated with dexamethasone, 1 µM; hits give low values; z-score, hits read low; actives 0.47% (n = 220,000); AID 1381, 2008;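 active = plate z-score of nuclear minus cytoplasmic receptor signal below a set negative limit, without overly bright fluorescence or cell loss, cut at about -3.5 in these data, passing the limit was not always enough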;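 also: z-score of nuclear minus cytoplasmic ring GR-EGFP intensity difference per well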
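Buffer or medium: tet-free, stripped-serum medium; Also added: dexamethasone, 1.0 µM final; Technique: high-content fluorescence imaging after fixation; Times: 48 h induction, 1 h compound, 30 min dex at 37 °C; Read-out: per-cell GR-EGFP intensity, nucleus versus surrounding cytoplasmic ring, well-averaged.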
Each line names hits and unclear results; the compound was inactive in the other large screens. Sampled rows, rich in hits. Any-hit rate of the full collection: about 9.2%.

COC(=O)Nc1csc2c1NC(=O)CCCC2	none (no result: L major viab, PTEN del growth, HCT116 bCat-KO, Autophagy mod)
CCOC(=O)N1CCC(N(CCN(C)C)C(=S)Nc2cccc(OC)c2)CC1	none (no result: PTEN del growth, HCT116 bCat-KO)
Cn1c(=O)[nH]c2nnc(-c3ccc(Cl)c(Cl)c3)nc2c1=O	none (no result: L major viab, PTEN del growth, HCT116 bCat-KO, Autophagy mod)
CCN1CCc2c(sc(NC(=S)NC(=O)c3ccc(Cl)cc3)c2C(N)=O)C1	none (no result: L major viab, PTEN del growth, HCT116 bCat-KO, Autophagy mod)
CC(=O)Cn1ncc(N2CCCCC2)c(Cl)c1=O	none (no result: PTEN del growth, HCT116 bCat-KO)
CCN(CC#CCC(O)(c1ccccc1)C1CCCC1)C(C)C (stereo not given)	L major viab 68
CC(C)c1ccc2[nH]c(O)c(N=NC(=S)NCCc3ccccc3)c2c1	none
COc1ccc(-c2cn3cccnc3n2)cc1NC(=O)c1cc(OC)c(OC)c(OC)c1	none (no result: PTEN del growth, HCT116 bCat-KO)
CCCOc1ccc(S(=O)(=O)NCCCN2CCOCC2)c2ccccc12	none
CCOC(=O)c1cnc2ccc(OCC)cc2c1NCc1ccccc1OC	L major viab 97
Cc1ccc(C(=O)NCCNS(C)(=O)=O)cc1	none (no result: PTEN del growth, HCT116 bCat-KO)
COc1ccc(-c2cnnc(N/N=C/c3ccc(O)c(O)c3)n2)cc1	PTEN del growth 2.9, HCT116 bCat-KO 4.5
Cc1cc(C(=O)C[N+]2(C)CCOCC2)c(C)n1-c1ccc(Br)cc1	none (no result: PTEN del growth, HCT116 bCat-KO)
CN(Cc1cn(C)c2ccccc12)C(=S)Nc1cc(F)cc(F)c1	L major viab 74.4
Cc1ccccc1C(=O)O/N=C/c1c(N2CCOCC2)n(C)c2ccccc12	L major viab 100
CC(C)Oc1cccc(C(=O)NC(=S)Nc2cccnc2)c1	none
CCC/C(=N/NC(=O)c1ccccc1Cl)c1ccccc1	L major viab 95 (no result: PTEN del growth, HCT116 bCat-KO)
CN1CCN(C(CC(=O)Nc2cccc(O)c2)C(=O)O)CC1 (stereo not given)	none (no result: PTEN del growth, HCT116 bCat-KO)
COc1cc(OC)cc(C(=O)NCC(=O)OCC(=O)/C=C2/N(C)c3ccccc3C2(C)C)c1	none (no result: PTEN del growth, HCT116 bCat-KO)
FC(F)(F)c1ccccc1NC(=S)N1CCc2ccccc2C1	Autophagy mod active (no result: PTEN del growth, HCT116 bCat-KO)
CCOc1cccc(CNc2ccc(O)cc2)c1OCc1ccccc1Cl	L major viab 99 (no result: Dynein cargo inh)
CC(C)(C)C1=CC=C(C(C)(C)C)C(=O)C1=O	Dynein cargo inh -3.68 (no result: L major viab, PTEN del growth, HCT116 bCat-KO, Autophagy mod)
Cc1cc(=O)[nH]c(SCC(=O)Nc2nc(-c3ccccc3)c(-c3ccccc3)o2)n1	none
CCOc1ccc(C2C(C(=O)O)CCC(=O)N2C2CCCCC2)cc1 (stereo not given)	none (no result: PTEN del growth, HCT116 bCat-KO)
O=C(Nc1ccc(N2CCN(C(=O)c3ccccc3)CC2)c(Cl)c1)c1ccco1	none
O=C1C=C(Nc2ccccc2C(=O)O)c2ccccc2C1=O	none (no result: L major viab, PTEN del growth, HCT116 bCat-KO, Autophagy mod)
CCOC(=O)c1sc(NC(=O)c2cccs2)cc1C	none
Cc1cccc(/C=N/NC(=O)c2cc(-c3cccnc3)nc3c2c(C)nn3-c2ccccc2)c1	L major viab 62.5
COc1ccc(C(=O)/C=C/c2ccc(OC)c(COc3ccccc3F)c2)cc1	none
CCOc1cc(Br)c(Br)c(C=Nc2ccc(NC(C)=O)cc2)c1O	L major viab 67.5
O=C(/C=C/c1ccccc1[N+](=O)[O-])N1CCN(c2ccccc2F)CC1	none (no result: PTEN del growth, HCT116 bCat-KO)
O=C(NC1(C(F)(F)F)NC(=O)N(c2ccccc2)C1=O)c1cccs1 (stereo not given)	L major viab 57
Cc1cccc2cc(CN(CCN(C)C)C(=S)Nc3ccccc3)c(=O)[nH]c12	L major viab 78.5
O=C1CN(CC(=O)N2CCCCC2)c2ccccc2O1	L major viab 98 (no result: Autophagy mod)
COc1ccccc1N(C)S(=O)(=O)c1ccc(Cl)c(C(=O)OCc2c(C)noc2C)c1	L major viab 53 (no result: PTEN del growth, HCT116 bCat-KO)
CCCn1c(O)c(N=NC(=O)c2ccco2)c2ccccc21	L major viab 68
CCN1C(=O)C(CC(=O)N2CCN(C(c3ccccc3)c3ccccc3)CC2)N(CC)C1=O (stereo not given)	Autophagy mod active
CCOC(=O)N1CCN(S(=O)(=O)c2ccc(C(=O)Nc3nnc(C4CC4)o3)cc2)CC1	none
COc1ccc(S(=O)(=O)NCC2CCCN(Cc3ccccc3C)C2)cc1 (stereo not given)	L major viab 98.8 (no result: PTEN del growth, HCT116 bCat-KO)
CN(CCN1CCOCC1)Cc1nc(-c2cccs2)no1	L major viab 72.8 (no result: PTEN del growth, HCT116 bCat-KO)
